Source: ChEMBL document CHEMBL3627676, “Modulation of disulfide dual ENKephalinase inhibitors (DENKIs) activity by a transient N-protection for pain alleviation by oral route” (Eur J Med Chem, 2015)
Active and inactive are the calls of the source.

Experiments:
[1] = system: Mus musculus; test: Antinociceptive activity in iv dosed OF1 mouse assessed as increase in jump latency by hot plate test; type: functional, organism-based
In short: (§1)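 Hot plate in male OF1 mice. 10 mg/kg given iv in EtOH/Cremophor/H2O (1/1/8) or EtOH/Tween 80/H2O (1/1/8). Jump latency recorded with a 240 s cut-off over a time course. n = 6 per group.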

[2] = system: Mus musculus; test: Antinociceptive activity in po dosed OF1 mouse assessed as increase in jump latency by hot plate test; type: functional, organism-based
In short: (§2)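 Hot plate test in male OF1 mice (20–25 g). 150 mg/kg given per os in EtOH/PEG400/H2O (1/4/5). Jump latency recorded by stop-watch, cut-off 240 s, followed over time. Mean ± sem, n = 7–8 per group.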

[3] = system: Mus musculus; test: Analgesic activity in OF1 mouse assessed as decrease in hindpaw licking at 50 mg/kg ,po administered 150 mins prior to formalin challenge by formalin test; type: functional; parameters: scale not given: the % may be the effect or the level left
In short: (§3)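 Male OF1 mice, 25e32 g, 50 mg/kg given orally in ethanol/0.5% methylcellulose in water (1.5/98.5) before formalin. After 30 min adaptation, 20 µL of 5% formalin injected s.c. into the hindpaw. Licking/biting of the injected paw timed by stop-watch during the early phase (0–5 min). Analgesia (%) versus vehicle, n = 6–8 per group.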

[4] = system: Mus musculus; test: Analgesic activity in OF1 mouse assessed as decrease in hindpaw licking at 50 mg/kg ,po administered 90 mins prior to formalin challenge by formalin test; type: functional; parameters: scale not given: the % may be the effect or the level left; in short: as §3
[5] = system: Mus musculus; test: Analgesic activity in OF1 mouse assessed as decrease in hindpaw licking at 50 mg/kg ,po administered 210 mins prior to formalin challenge by formalin test relative to control; type: functional, organism-based; in short: as §3
[6] = system: Mus musculus; test: Analgesic activity in OF1 mouse assessed as decrease in hindpaw licking at 50 mg/kg ,po administered 120 mins prior to formalin challenge by formalin test; type: functional; in short: as §3
[7] = system: Mus musculus; test: Antinociceptive activity in OF1 mouse assessed as increase in jump latency at 150 mg/kg, po by hot plate test; type: functional, organism-based; in short: as §2
[8] = system: Mus musculus; test: Antinociceptive activity in OF1 mouse assessed as increase in jump latency at 10 mg/kg, iv by hot plate test; type: functional, organism-based; in short: as §1
[9] = system: Mus musculus; test: Analgesic activity in OF1 mouse assessed as decrease in hindpaw licking at 50 mg/kg ,po administered 20 mins prior to formalin challenge by formalin test; type: functional; parameters: scale not given: the % may be the effect or the level left; in short: as §3
[10] = system: Mus musculus; test: Analgesic activity in OF1 mouse assessed as decrease in hindpaw licking at 50 mg/kg ,po administered 60 mins prior to formalin challenge by formalin test; type: functional; parameters: scale not given: the % may be the effect or the level left; in short: as §3
[11] = system: Plasma; test: Drug level in Sprague-Dawley rat plasma treated with 1-(1-{2-[(1-Ethoxycarbonyloxy-ethoxycarbonylmethyl)-carbamoyl]-3-phenyl-propyldisulfanylmethyl}-3-methylsulfanyl-propylcarbamoyloxy)-ethyl isobutyrate at 800 uM incubated for 1 to 60 mins by LC/MS analysis; type: ADME, cell-free
In short: (§4)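 Prodrug at 800 µM final concentration incubated at 37 °C in male Sprague-Dawley rat plasma (heparin lithium; 66 mg protein/mL) for 1, 5, 15, 30 and 60 min. Reaction stopped with absolute EtOH. Parent and metabolites monitored by LC/MS, in triplicate.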

[12] = molecular target: Aminopeptidase N (Homo sapiens, UniProt P15144); test: Inhibition of recombinant human Aminopeptidase N using L-Ala-beta-NA as substrate preincubated for 30 mins followed by substrate addition measured after 30 mins by fluorometry
[13] = system: Mus musculus; test: Antiallodynic activity in OF1 mouse partial sciatic nerve ligation model assessed as increase in mechanical threshold to pressure at 50 mg/kg, po after 90 mins by von Frey test; type: functional
In short: (§5)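 PSNL in male OF1 mice (16–18 g): under isoflurane, a tight ligation placed around 33–50% of the right sciatic nerve. 50 mg/kg given by oral gavage in EtOH/0.5% methylcellulose (1.5/98.5). Paw withdrawal threshold (g) measured with von Frey filaments by up-down method before dosing and at 45, 90 and 150 min. n = 5–7 per group.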

[14] = system: Mus musculus; test: Antihyperalgesic activity in OF1 mouse partial sciatic nerve ligation model assessed as increase in […] threshold to thermal stimuli at 50 mg/kg, po measured upto 150 mins by planar test; type: functional, organism-based
In short: (§6)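 Male OF1 PSNL mice given 50 mg/kg orally in EtOH/0.5% methylcellulose in water (1.5/98.5). Thermal hyperalgesia assessed by plantar test as paw withdrawal to a thermal stimulus, expressed relative to the contralateral paw, at time points up to 150 min.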

[15] = system: Mus musculus; test: Antiallodynic activity in OF1 mouse partial sciatic nerve ligation model assessed as increase in mechanical threshold to pressure at 50 mg/kg, po after 45 mins by von Frey test; type: functional; in short: as §5
[16] = system: Mus musculus; test: Antiallodynic activity in OF1 mouse partial sciatic nerve ligation model assessed as increase in mechanical threshold to pressure at 50 mg/kg, po after 150 mins by von Frey test; type: functional; in short: as §5
[17] = system: Mus musculus; test: Antihyperalgesic activity in OF1 mouse partial sciatic nerve ligation model assessed as increase in […] threshold to thermal stimuli at 50 mg/kg, po measured at 90 mins by planar test relative to control; type: functional; in short: as §6
[18] = molecular target: Neprilysin (Homo sapiens, UniProt P08473); test: Inhibition of recombinant human Neprilysin using Suc-Ala-Ala-Phe-AMC as substrate preincubated for 30 mins followed by substrate addition measured after 30 mins by fluorometry
[19] = system: Mus musculus; test: Antiallodynic activity in po dosed OF1 mouse partial sciatic nerve ligation model assessed as increase in mechanical threshold to pressure at 25 mg/kg, po after 30 mins by von Frey test; type: functional
In short: (§7)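 PSNL mice (male OF1, 16–18 g; partial sciatic ligation of 33–50% under isoflurane). Oral gavage at 12.5, 25 or 50 mg/kg in EtOH/0.5% methylcellulose (1.5/98.5). Von Frey up-down withdrawal thresholds measured on ipsilateral and contralateral paws before dosing and at 30, 60 and 120 min. Kruskal-Wallis with Dunn's test.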

[20] = system: Mus musculus; test: Antiallodynic activity in OF1 mouse partial sciatic nerve ligation model assessed as increase in mechanical threshold to pressure at 50 mg/kg, po after 45 to 60 mins by von Frey test; type: functional, organism-based
[21] = system: Mus musculus; test: Antiallodynic activity in po dosed OF1 mouse partial sciatic nerve ligation model assessed as increase in mechanical threshold to pressure at 25 mg/kg, po after 60 mins by von Frey test; type: functional; in short: as §7
[22] = system: Mus musculus; test: Antiallodynic activity in po dosed OF1 mouse partial sciatic nerve ligation model assessed as increase in mechanical threshold to pressure after 120 mins by von Frey test; type: functional, organism-based; in short: as §7
[23] = system: Mus musculus; test: Antiallodynic activity in po dosed OF1 mouse partial sciatic nerve ligation model assessed as increase in mechanical threshold to pressure after 30 mins by von Frey test; type: functional, organism-based; in short: as §7
[24] = system: Mus musculus; test: Antiallodynic activity in po dosed OF1 mouse partial sciatic nerve ligation model assessed as increase in mechanical threshold to pressure after 60 mins by von Frey test; type: functional, organism-based; in short: as §7
[25] = system: Mus musculus; test: Antiallodynic activity in po dosed OF1 mouse partial sciatic nerve ligation model assessed as increase in mechanical threshold to pressure at 25 mg/kg, po after 120 mins by von Frey test; type: functional; in short: as §7
[26] = system: Plasma; test: Prodrug conversion in Sprague-Dawley rat plasma assessed as formation of (S)-2-((S)-3-(((S)-2-amino-4-(methylthio)butyl)disulfanyl)-2-benzylpropanamido)propanoic acid at 800 uM incubated for 1 to 60 mins by LC/MS analysis; type: ADME, cell-free; in short: as §4
[27] = system: Plasma; test: Prodrug conversion in Sprague-Dawley rat plasma assessed as formation of PL37 at 800 uM incubated for 1 to 60 mins by LC/MS analysis; type: ADME, cell-free; in short: as §4
[28] = system: Plasma; test: Prodrug conversion in Sprague-Dawley rat plasma assessed as formation of 1-{1-[2-(Carboxymethyl-carbamoyl)-3-phenyl-propyldisulfanylmethyl]-3-methylsulfanyl-propylcarbamoyloxy}-ethyl isobutyrate at 800 uM incubated for 1 to 60 mins by LC/MS analysis; type: ADME, cell-free; in short: as §4

Aminopeptidase N, sequence (P15144 whole entry): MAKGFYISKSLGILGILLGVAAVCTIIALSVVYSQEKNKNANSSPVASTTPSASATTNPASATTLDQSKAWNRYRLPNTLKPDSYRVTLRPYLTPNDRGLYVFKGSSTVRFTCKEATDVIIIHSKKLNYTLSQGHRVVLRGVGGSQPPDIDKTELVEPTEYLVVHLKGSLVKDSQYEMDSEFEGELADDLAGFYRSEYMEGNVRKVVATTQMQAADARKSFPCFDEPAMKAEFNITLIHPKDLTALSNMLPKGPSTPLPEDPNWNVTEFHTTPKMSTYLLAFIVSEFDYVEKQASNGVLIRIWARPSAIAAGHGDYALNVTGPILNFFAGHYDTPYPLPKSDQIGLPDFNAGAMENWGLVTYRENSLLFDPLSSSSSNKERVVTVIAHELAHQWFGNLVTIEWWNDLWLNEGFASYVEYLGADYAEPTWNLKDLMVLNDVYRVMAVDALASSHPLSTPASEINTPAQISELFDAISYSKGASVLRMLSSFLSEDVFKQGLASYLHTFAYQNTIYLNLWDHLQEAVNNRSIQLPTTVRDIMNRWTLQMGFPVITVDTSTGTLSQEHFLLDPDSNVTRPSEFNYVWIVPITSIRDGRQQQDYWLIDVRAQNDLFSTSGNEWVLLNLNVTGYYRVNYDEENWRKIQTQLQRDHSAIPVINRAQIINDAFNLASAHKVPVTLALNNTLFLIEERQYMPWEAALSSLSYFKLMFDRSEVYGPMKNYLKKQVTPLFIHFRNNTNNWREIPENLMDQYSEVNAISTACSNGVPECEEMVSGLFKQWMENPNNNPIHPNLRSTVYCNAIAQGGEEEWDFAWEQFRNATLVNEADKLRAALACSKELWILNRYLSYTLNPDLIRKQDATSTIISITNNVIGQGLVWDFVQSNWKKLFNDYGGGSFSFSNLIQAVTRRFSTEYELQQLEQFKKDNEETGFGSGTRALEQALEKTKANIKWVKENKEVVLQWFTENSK
Neprilysin, sequence (P08473 whole entry): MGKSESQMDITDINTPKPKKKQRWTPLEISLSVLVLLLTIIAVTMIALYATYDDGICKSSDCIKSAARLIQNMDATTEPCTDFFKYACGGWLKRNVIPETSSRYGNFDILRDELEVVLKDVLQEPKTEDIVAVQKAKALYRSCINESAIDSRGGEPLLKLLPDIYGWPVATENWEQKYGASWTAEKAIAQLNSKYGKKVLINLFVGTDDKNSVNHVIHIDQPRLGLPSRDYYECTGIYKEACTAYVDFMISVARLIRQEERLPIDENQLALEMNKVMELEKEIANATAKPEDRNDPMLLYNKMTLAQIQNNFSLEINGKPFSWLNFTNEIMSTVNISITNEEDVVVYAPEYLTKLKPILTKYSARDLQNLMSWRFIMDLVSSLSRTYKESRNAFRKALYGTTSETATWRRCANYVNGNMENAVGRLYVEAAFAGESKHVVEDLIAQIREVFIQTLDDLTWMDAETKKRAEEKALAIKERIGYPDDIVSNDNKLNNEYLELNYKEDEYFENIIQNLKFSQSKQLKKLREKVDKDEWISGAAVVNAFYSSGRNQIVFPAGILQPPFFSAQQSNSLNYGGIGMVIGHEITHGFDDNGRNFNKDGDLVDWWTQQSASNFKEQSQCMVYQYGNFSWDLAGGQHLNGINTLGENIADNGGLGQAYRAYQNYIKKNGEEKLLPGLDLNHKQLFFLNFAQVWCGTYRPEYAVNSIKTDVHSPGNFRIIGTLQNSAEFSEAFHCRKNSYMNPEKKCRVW

Row | SMILES | Activity [1] | Activity [2] | Activity [3] | Activity [4] | Activity [5] | other results
1 | CCOC(=O)OC(C)OC(=O)CNC(=O)[C@@H](CSSC[C@H](CC[S+](C)[O-])NC(=O)OC(C)OC(=O)C(C)C)Cc1ccccc1 (some centres undefined) | inactive | inactive | 38% | 39% | inactive | 
2 | CSCC[C@@H](CSSC[C@@H](Cc1ccccc1)C(=O)NCC(=O)OCc1ccccc1)NC(=O)OC(C)OC(=O)C(C)C (some centres undefined) | inactive | inactive | 26% | 34% | inactive | 
3 | CCOC(=O)OC(C)OC(=O)CNC(=O)[C@@H](CSSC[C@@H](N)CCSC)Cc1ccccc1.O=C(O)/C=C/C(=O)O (some centres undefined) |  |  |  |  |  | Activity [6]: inactive; Activity [7]: Active; Activity [8]: Active; Activity [9]: 62%; Activity [10]: 31%
4 | CC(OC(=O)N[C@@H](CC[S+](C)[O-])CSSC[C@@H](Cc1ccccc1)C(=O)NCC(=O)OCc1ccccc1)OC(=O)C(C)C (some centres undefined) | inactive | inactive | 38% | 39% | inactive | 
5 | C[S+]([O-])CC[C@H](N)CSSC[C@@H](Cc1ccccc1)C(=O)NCC(=O)OCc1ccccc1 (some centres undefined) |  | Active |  |  |  | 
6 | C[S+]([O-])CC[C@H](N)CSSCC1(C(=O)N[C@@H](CC(=O)O)C(=O)O)CCCC1 (some centres undefined) |  | Active |  |  |  | 
7 | CSCC[C@H](N)CSSC[C@@H](Cc1ccccc1)C(=O)NCC(=O)O |  | Active |  |  |  | Drug metabolism [11]: metabolite_detected
8 | O=C(O)C[C@H](NC(=O)C1(CS)CCCC1)C(=O)O |  |  |  |  |  | Ki [12]: > 10 µM
9 | CSCC[C@@H](CSSC[C@@H](Cc1ccccc1)C(=O)NCC(=O)O)NC(=O)OC(C)OC(=O)C(C)C (some centres undefined) | inactive | inactive | 31% | 34% | inactive | Activity [13]: 56%; Activity [14]: Active; Activity [15]: 64%; Activity [16]: 18%; Drug metabolism [11]: metabolite_detected; Activity [17]: 100%
10 | C[S+]([O-])CC[C@H](N)CS (some centres undefined) |  |  |  |  |  | Ki [18]: > 10 µM
11 | CCOC(=O)OC(C)OC(=O)CNC(=O)[C@@H](CSSC[C@@H](N)CC[S+](C)[O-])Cc1ccccc1 (some centres undefined) |  | Active |  |  |  | 
12 | CC(OC(=O)N[C@@H](CC[S+](C)[O-])CSSC[C@@H](Cc1ccccc1)C(=O)NCC(=O)O)OC(=O)C(C)C (some centres undefined) | inactive | inactive | 38% | 39% | inactive | Activity [19]: 40%; Activity [20]: Active; Activity [21]: 52%; Activity [22]: Dose-dependent effect; Activity [23]: Dose-dependent effect; Activity [24]: Dose-dependent effect; Activity [25]: 63%
13 | O=C(O)CNC(=O)C(CS)Cc1ccccc1 (centres undefined) [THIORPHAN] |  |  |  |  |  | Ki [12]: > 10 µM
14 | CC(OC(=O)N[C@@H](CC[S+](C)[O-])CSSCC1(C(=O)N[C@@H](CC(=O)O)C(=O)O)CCCC1)OC(=O)C(C)C (some centres undefined) | inactive | inactive | 47% | 46% | inactive | 
15 | CSCC[C@H](N)CSSC[C@@H](Cc1ccccc1)C(=O)NCC(=O)OCc1ccccc1 |  | Active |  |  |  | 
16 | C[S+]([O-])CC[C@H](N)CSSC[C@@H](Cc1ccccc1)C(=O)NCC(=O)O (some centres undefined) |  | Active |  |  |  | 
17 | CCOC(=O)OC(C)OC(=O)CNC(=O)[C@@H](CSSC[C@H](CCSC)NC(=O)OC(C)OC(=O)C(C)C)Cc1ccccc1 (some centres undefined) |  |  | 30% | 32% | inactive | Drug metabolism [26]: metabolite_detected; Drug metabolism [27]: metabolite_notdetected; Activity [6]: 31%; Activity [7]: inactive; Activity [8]: inactive; Activity [9]: 25%; Activity [10]: 56%; Drug metabolism [28]: metabolite_detected
